Results from paper PMC4077287 (Angewandte Chemie (International ed. in English), 2013).

Legend:
[1] = system: caspase-3 activity in HeLa cell lysates; experiment: Caspase-3 assay of lysates of Dox-treated HeLa cells; type: cell-based; settings: doxorubicin 2 μM, 24 h
[2] = system: caspase-3 level in HeLa tumor xenograft; experiment: Caspase-3 level detected in Dox-treated tumors; type: in vivo, nude mice; settings: intratumoral Dox 0.2 mg, 4 days post treatment
Procedure, shortened: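 HeLa xenografts on the right shoulder of nude mice were imaged before and 4 days after intratumoral Dox (0.2 mg). The 18F-labeled caspase-3-activatable nano-aggregation tracer or its D-peptide control (5–15 MBq) was given i.v. by tail vein. Static 5 min PET scans were taken at 65, 125 and 182 min post injection. Tumor and muscle uptake was reported as %ID/g, with the tumor/muscle ratio taken from average region uptake.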

[3] = system: apoptotic tumors; settings: ref 7a; cited from earlier work

For `COc1cccc2c1C(=O)c1c(O)c3c(c(O)c1C2=O)C[C@@](O)(C(=O)CO)C[C@@H]3O[C@H]1C[C@H](N)[C@H](O)[C@H](C)O1` [Dox, doxorubicin], the “caspase-3 activity of lysates of Dox-treated cells vs non-treated cells” value [1] was 9.5 fold and the “caspase-3 level increase in treated tumors” value [2] was 1.9 fold.
In the case of `O=C1C(=O)N(Cc2cn(CC[18F])nn2)c2ccc(S(=O)(=O)N3CCCC3COc3ccc(F)cc3F)cc21` (stereo not drawn) [[^18F]ICMT-11], the “trend of uptake in apoptotic tumors over time after injection” value [3] is listed as “decreased over the time after injection”.
